Measured values reported in ChEMBL document CHEMBL1782036, “Atovaquone derivatives as potent cytotoxic and apoptosis inducing agents” (Bioorg Med Chem Lett, 2009).

system: DU-145; experiment: Growth inhibition of human DU145 cells after 72 hrs by MTT assay; type: functional, cell-based; details: DU-145, 72 h
How it was run: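 Du145 human prostate carcinoma cells were screened by MTT cell-growth inhibition assay. IC50 values are means of three experiments.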

| SMILES | IC50 [µM] |
| --- | --- |
| O=C1C=C(N2CCN(c3ccc(Br)cc3)CC2)C(=O)c2ccccc21 | > 50 |
| O=C1C=C(N2CCC(c3ccc(Cl)cc3)CC2)C(=O)c2ccccc21 | 7.3 |
| O=C1C(N2CCN(c3ccccc3)CC2)=CC(=O)c2c(O)cccc21 | 15.2 |
| COc1cc(OC)cc(N2CCN(C3=CC(=O)c4ccccc4C3=O)CC2)c1 | 14.9 |
| Cc1ccccc1C1CCN(C2=CC(=O)c3ccccc3C2=O)CC1 | 6.1 |
| O=C1C=C(N2CCN(c3ccc(F)cc3)CC2)C(=O)c2c(O)cccc21 | 8.4 |
| O=C1C(O)=C([C@H]2CC[C@H](c3ccc(Cl)cc3)CC2)C(=O)c2ccccc21 [ATOVAQUONE] | 29.3 |
| O=C1C=C(N2CCC(c3ccccc3)CC2)C(=O)c2ccccc21 | 6 |
| COc1cc(N2CCN(C3=CC(=O)c4ccccc4C3=O)CC2)cc(OC)c1OC | 11.6 |

More lines, now with the values ahead:

| IC50 [µM] | SMILES |
| --- | --- |
| 8 | COc1ccccc1N1CCN(C2=CC(=O)c3ccccc3C2=O)CC1 |
| 15 | COc1cccc(N2CCN(C3=CC(=O)c4ccccc4C3=O)CC2)c1 |
| 8.2 | Cc1ccc(N2CCN(C3=CC(=O)c4ccccc4C3=O)CC2)cc1 |
| 7.4 | Cc1cccc(N2CCN(C3=CC(=O)c4ccccc4C3=O)CC2)c1 |
| 46.1 | COc1ccc(N2CCN(C3=CC(=O)c4ccccc4C3=O)CC2)cc1 |
| 11.7 | O=C1C=C(N2CCN(c3ccc(F)cc3)CC2)C(=O)c2ccccc21 |
| 5.7 | Cc1ccccc1N1CCN(C2=CC(=O)c3ccccc3C2=O)CC1 |
